According to ChEMBL document CHEMBL1142515, “Synthesis and evaluation of structurally constrained quinazolinone derivatives as potent and selective histamine H3 receptor inverse agonists” (J Med Chem, 2008):
Blank lines part the entries; values can stand above or below the molecule they belong to.

Legend:
[1] = target: Voltage-gated inwardly rectifying potassium channel KCNH2 (Homo sapiens, UniProt Q12809); experiment: Antagonist activity at human ERG in HEK293 cells assessed as inhibition of [35S]N-[(4R)-1'-[(2R)-6-cyano-1,2,3,4-tetrahydro-2-naphthalenyl]-3,4-dihydro-4-hydroxyspiro[2H-1-benzopyran-2,4'-piperidin]-6-yl]methanesulfonamide binding
Chain of Voltage-gated inwardly rectifying potassium channel KCNH2 (Q12809 whole entry): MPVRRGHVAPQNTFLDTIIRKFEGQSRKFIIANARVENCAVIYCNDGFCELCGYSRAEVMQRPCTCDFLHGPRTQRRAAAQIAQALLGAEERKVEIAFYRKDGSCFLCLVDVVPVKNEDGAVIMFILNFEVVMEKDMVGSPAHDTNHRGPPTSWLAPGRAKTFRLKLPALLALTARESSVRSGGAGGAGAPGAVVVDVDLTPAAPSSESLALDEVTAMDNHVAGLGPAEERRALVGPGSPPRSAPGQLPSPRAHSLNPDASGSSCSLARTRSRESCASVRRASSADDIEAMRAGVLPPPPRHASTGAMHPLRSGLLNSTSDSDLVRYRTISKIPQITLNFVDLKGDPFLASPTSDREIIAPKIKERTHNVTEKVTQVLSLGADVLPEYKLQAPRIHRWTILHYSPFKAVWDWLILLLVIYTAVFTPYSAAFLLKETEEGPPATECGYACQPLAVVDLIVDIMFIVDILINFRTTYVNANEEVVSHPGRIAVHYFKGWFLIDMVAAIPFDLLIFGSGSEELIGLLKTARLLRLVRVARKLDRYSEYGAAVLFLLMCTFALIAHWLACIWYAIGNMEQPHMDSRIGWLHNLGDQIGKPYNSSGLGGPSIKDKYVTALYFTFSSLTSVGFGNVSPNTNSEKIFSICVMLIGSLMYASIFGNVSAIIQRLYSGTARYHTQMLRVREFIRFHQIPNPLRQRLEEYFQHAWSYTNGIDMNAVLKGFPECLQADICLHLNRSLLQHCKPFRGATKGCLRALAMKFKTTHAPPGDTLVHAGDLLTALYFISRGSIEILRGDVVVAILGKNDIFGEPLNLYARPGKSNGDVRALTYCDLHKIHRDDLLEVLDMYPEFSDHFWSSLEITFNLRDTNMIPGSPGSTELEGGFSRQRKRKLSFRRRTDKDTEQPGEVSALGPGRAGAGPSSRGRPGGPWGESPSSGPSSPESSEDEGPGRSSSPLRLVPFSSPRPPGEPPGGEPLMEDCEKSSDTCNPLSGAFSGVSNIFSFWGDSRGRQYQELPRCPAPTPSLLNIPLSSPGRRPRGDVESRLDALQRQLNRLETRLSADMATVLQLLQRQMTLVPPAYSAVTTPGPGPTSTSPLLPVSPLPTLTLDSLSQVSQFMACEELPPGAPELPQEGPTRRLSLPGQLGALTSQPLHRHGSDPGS

[2] = target: T1, Histamine H3 receptor (Homo sapiens, UniProt Q9Y5N1); experiment: Antagonist activity at human cloned histamine H3 receptor expressed in CHO-K1 cells assessed as inhibition of R-alpha-methylhistamine-induced [35S]GTPgammaS binding; assay type: functional, cell-based
T1 sequence (Q9Y5N1 whole entry): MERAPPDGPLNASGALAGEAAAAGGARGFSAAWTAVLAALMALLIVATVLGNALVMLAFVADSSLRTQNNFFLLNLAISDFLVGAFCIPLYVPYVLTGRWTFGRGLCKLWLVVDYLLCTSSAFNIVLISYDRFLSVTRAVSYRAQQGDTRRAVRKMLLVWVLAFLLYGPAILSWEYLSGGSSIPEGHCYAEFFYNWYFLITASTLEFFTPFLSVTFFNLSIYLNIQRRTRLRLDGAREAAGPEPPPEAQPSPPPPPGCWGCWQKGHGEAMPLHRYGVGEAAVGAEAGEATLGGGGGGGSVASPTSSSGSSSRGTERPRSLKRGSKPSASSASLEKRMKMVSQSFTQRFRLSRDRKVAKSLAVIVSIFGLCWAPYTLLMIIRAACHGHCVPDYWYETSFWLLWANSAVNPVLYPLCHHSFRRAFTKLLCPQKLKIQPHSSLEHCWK

[3] = Ratio of drug level brain to plasma in wild type mdr1a (+/+) CF1 mouse at 0.3 mg/kg, po after 2 hrs; assay type: ADME, organism-based; design: dose 0.3 mg/kg, route oral; conditions: read-out: BPR
In short: (§1)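 Female mdr1a (+/+) and mdr1a (−/−) CF-1 mice dosed by oral gavage. Terminal blood and whole brain collected 2 h later. Brain homogenized by ultrasonication in 4 volumes water. Plasma and brain deproteinized with ethanol plus internal standard, then measured by LC-MS/MS (positive ESI, MRM). Mean ± SE, n = 3. Brain/plasma ratios calculated from mean values.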

[4] = tested on: Brain; experiment: Ex vivo drug level in mdr1a (-/-) deficient CF1 mouse brain at 0.3 mg/kg, po after 2 hrs; assay type: ADME, organism-based; design: dose 0.3 mg/kg, route oral; in short: as §1
[5] = target: Histamine H4 receptor (Homo sapiens, UniProt Q9H3N8); experiment: Inhibition of human histamine H4 receptor
[6] = tested on: Rattus norvegicus; experiment: Increase in tele-methylhistamine level in po dosed Sprague-Dawley rat brain after 2 hrs relative to control; assay type: functional, organism-based
In short: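 Male SD rats given vehicle (0.5% methylcellulose) or compound po at 1, 3, 10 mg/kg, co-dosed with pargyline ip. Decapitated at 2 h and brains homogenized. tele-Methylhistamine measured by HPLC with fluorometry after solid-phase extraction. Mean ± SE from five experiments. Compared with vehicle by ANOVA with Dunnett's test.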

[7] = Drug level in Sprague-Dawley rat cerebrospinal fluid at 10 mg/kg, po after 2 hrs; assay type: ADME, organism-based; design: dose 10 mg/kg, route oral; conditions: read-out: Drug uptake
In short: (§2)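 Male SD rats dosed orally at 10 mg/kg. Plasma, brain and CSF concentrations determined 2 h after dosing. Brain/plasma ratio taken from these levels. Mean of n = 3 animals.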

[8] = tested on: Brain; experiment: Drug level in Sprague-Dawley rat brain at 10 mg/kg, po after 2 hrs; assay type: ADME, organism-based; design: dose 10 mg/kg, route oral; conditions: in vivo; in short: as §2
[9] = Cmax in Beagle dog at 0.3 mg/kg, iv and 1 mg/kg, po; assay type: ADME, organism-based, Canis lupus familiaris; conditions: in vivo
In short: (§3)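 Male SD rats, male Beagle dogs, male rhesus monkeys given single doses iv (PEG400/EtOH/H2O 50/10/40) or po by gavage (0.5% methylcellulose suspension). Rats 1 mg/kg iv and 3 mg/kg po; dogs and monkeys 0.3 mg/kg iv and 1 mg/kg po. Plasma sampled at multiple times up to 24 h, deproteinized with ethanol plus internal standard. Mean of n = 3 animals/dose.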

[10] = Cmax in rhesus monkey at 0.3 mg/kg, iv and 1 mg/kg, po; assay type: ADME, organism-based, Macaca mulatta; conditions: in vivo; in short: as §3
[11] = tested on: Rhesus monkey; experiment: AUC (0 to infinity) in rhesus monkey at 1 mg/kg, po; assay type: ADME, organism-based, Macaca mulatta, Plasma; design: time infinity, dose 1 mg/kg, route oral; conditions: in vivo; in short: as §3
[12] = target: Histamine H1 receptor (Homo sapiens, UniProt P35367); experiment: Inhibition of human histamine H1 receptor
Chain of Histamine H1 receptor (P35367 whole entry): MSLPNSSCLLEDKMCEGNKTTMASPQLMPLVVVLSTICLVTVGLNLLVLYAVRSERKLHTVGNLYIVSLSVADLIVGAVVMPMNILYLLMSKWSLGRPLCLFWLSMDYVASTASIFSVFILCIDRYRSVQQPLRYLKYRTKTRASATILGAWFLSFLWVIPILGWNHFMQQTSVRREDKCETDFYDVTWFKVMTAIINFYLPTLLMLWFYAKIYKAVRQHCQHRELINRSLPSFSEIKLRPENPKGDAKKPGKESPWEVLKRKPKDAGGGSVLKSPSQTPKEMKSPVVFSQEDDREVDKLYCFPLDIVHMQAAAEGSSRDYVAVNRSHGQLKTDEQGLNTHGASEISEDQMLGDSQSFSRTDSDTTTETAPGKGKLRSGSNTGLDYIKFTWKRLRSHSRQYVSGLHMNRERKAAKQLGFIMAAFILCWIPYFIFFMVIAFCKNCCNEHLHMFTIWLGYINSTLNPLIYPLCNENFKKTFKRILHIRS

[13] = Oral bioavailability in Sprague-Dawley rat at 3 mg/kg; assay type: ADME, organism-based; conditions: in vivo; in short: as §3
[14] = target: Histamine H3 receptor (Mus musculus, UniProt P58406); experiment: Displacement of [3H]N-alpha-methylhistamine from mouse recombinant histamine H3 receptor
Chain of Histamine H3 receptor (Mus musculus, UniProt P58406) (P58406 whole entry): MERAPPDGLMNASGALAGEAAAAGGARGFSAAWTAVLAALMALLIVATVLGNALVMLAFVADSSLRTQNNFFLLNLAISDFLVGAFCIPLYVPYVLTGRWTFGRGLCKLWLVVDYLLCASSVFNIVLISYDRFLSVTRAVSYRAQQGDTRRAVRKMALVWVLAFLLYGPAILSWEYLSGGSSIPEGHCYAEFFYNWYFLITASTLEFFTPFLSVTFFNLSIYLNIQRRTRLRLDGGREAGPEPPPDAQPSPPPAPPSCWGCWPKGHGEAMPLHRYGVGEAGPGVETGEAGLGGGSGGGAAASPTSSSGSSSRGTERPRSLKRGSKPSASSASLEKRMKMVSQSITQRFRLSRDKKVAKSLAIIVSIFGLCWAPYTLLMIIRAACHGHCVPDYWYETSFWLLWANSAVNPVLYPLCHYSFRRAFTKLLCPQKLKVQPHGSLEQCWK

[15] = AUC (0 to infinity) in Beagle dog at 1 mg/kg, po; assay type: ADME, organism-based, Canis lupus familiaris, Plasma; design: time infinity, dose 1 mg/kg, route oral; conditions: Beagle, plasma; in short: as §3
[16] = tested on: Mus musculus; experiment: Ex vivo receptor occupancy of histamine H3 receptor expressed in wild type po dosed CF1 mouse brain after 2 hrs; assay type: functional
In short: (§4)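 Female wild-type and mdr1a (−/−) CF-1 mice given vehicle or compound po (0.1–3 mg/kg) and decapitated at 2 h. Coronal striatal sections (20 μm) incubated 10 min at room temperature with 400 pM tritiated quinazolinone H3 inverse agonist radioligand in sodium phosphate buffer. Nonspecific binding defined with 10 μM R-α-methylhistamine. Sections imaged 6 h by beta-Imager. Brain Occ90 obtained from occupancy versus brain concentration. Plasma Occ90 = brain Occ90/brain-to-plasma ratio.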

[17] = AUC (0 to infinity) in Sprague-Dawley rat at 3 mg/kg, po; assay type: ADME, organism-based; design: time infinity, dose 3 mg/kg, route oral; conditions: plasma; in short: as §3
[18] = Ex vivo drug level in wild type mdr1a (+/+) CF1 mouse plasma at 0.3 mg/kg, po after 2 hrs; assay type: ADME, organism-based; design: dose 0.3 mg/kg, route oral; conditions: read-out: Drug uptake; in short: as §1
[19] = Cmax in Sprague-Dawley rat at 1 mg/kg, iv and 3 mg/kg, po; assay type: ADME, organism-based; conditions: in vivo; in short: as §3
[20] = tested on: LLC-PK1; experiment: Ratio of permeability from apical to basolateral side over basolateral to apical side in pig LLC-PK1 cells expressing mouse MDR1a; assay type: ADME, cell-based, Sus scrofa
[21] = Plasma clearance in Sprague-Dawley rat at 1 mg/kg, iv; assay type: ADME, organism-based; design: dose 1 mg/kg, route intravenous; in short: as §3
[22] = Ratio of drug level in brain to plasma in Sprague-Dawley rat at 10 mg/kg, po after 2 hrs; assay type: ADME, organism-based; design: dose 10 mg/kg, route oral; conditions: read-out: BPR; in short: as §2
[23] = tested on: Rhesus monkey; experiment: Oral bioavailability in rhesus monkey at 1 mg/kg; assay type: ADME, organism-based, Macaca mulatta; conditions: in vivo; in short: as §3
[24] = tested on: LLC-PK1; experiment: Ratio of permeability from apical to basolateral side over basolateral to apical side in pig LLC-PK1 cells expressing human MDR1; assay type: ADME, cell-based, Sus scrofa
[25] = Plasma clearance in Beagle dog at 0.3 mg/kg, iv; assay type: ADME, organism-based, Canis lupus familiaris; design: dose 0.3 mg/kg, route intravenous; in short: as §3
[26] = Ex vivo drug level in mdr1a (-/-) deficient CF1 mouse plasma at 0.3 mg/kg, po after 2 hrs; assay type: ADME, organism-based; design: dose 0.3 mg/kg, route oral; conditions: read-out: Drug uptake; in short: as §1
[27] = Ratio of drug level in cerebrospinal fluid to brain in Sprague-Dawley rat at 10 mg/kg, po after 2 hrs; assay type: ADME, organism-based, CSF/Brain; design: dose 10 mg/kg, route oral; conditions: in vivo
[28] = tested on: Mus musculus; experiment: Ex vivo receptor occupancy of histamine H3 receptor expressed in po dosed wild type CF1 mouse plasma assessed by brain occupancy/brain to plasma ratio after 2 hrs; assay type: functional; in short: as §4
[29] = Plasma concentration in Sprague-Dawley rat at 10 mg/kg, po after 2 hrs; assay type: ADME, organism-based; design: dose 10 mg/kg, route oral; in short: as §2
[30] = Ratio of drug level brain to plasma in mdr1a (-/-) deficient CF1 mouse at 0.3 mg/kg, po after 2 hrs; assay type: ADME, organism-based; design: dose 0.3 mg/kg, route oral; conditions: read-out: BPR; in short: as §1
[31] = target: Histamine H3 receptor (Rattus norvegicus, UniProt Q9QYN8); experiment: Displacement of [3H]N-alpha-methylhistamine from rat recombinant histamine H3 receptor expressed in HEK293 cells; assay type: cell-based
Chain of Histamine H3 receptor (Rattus norvegicus, UniProt Q9QYN8) (Q9QYN8 whole entry): as the sequence (P58406 whole entry) above, with A15T, T286A, G290A, H387R, V389I counted along it

[32] = tested on: Rattus norvegicus; experiment: Ex vivo receptor occupancy of histamine H3 receptor in Sprague-Dawley rat assessed as drug level in brain at 1 mg/kg, po after 2 hrs; assay type: functional
In short: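 Male SD rats given vehicle or 1 mg/kg compound by oral gavage and decapitated at 2 h. Striatal sections (20 μm) incubated 10 min at room temperature with 400 pM tritiated H3 inverse agonist radioligand in sodium phosphate buffer. Nonspecific binding defined with 10 μM R-α-methylhistamine. Beta-Imager exposure 6 h. Drug levels measured by LC-MS/MS.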

[33] = target: T1, Histamine H3 receptor; experiment: Displacement of [3H]N-alpha-methylhistamine from human recombinant histamine H3 receptor expressed in CHO-K1 cells; assay type: cell-based
[34] = tested on: Brain; experiment: Ex vivo drug level in wild type mdr1a (+/+) CF1 mouse brain at 0.3 mg/kg, po after 2 hrs; assay type: ADME, organism-based; design: dose 0.3 mg/kg, route oral; in short: as §1
[35] = Oral bioavailability in Beagle dog at 1 mg/kg; assay type: ADME, organism-based, Canis lupus familiaris; conditions: Beagle, in vivo; in short: as §3
[36] = tested on: Mus musculus; experiment: Ex vivo receptor occupancy of histamine H3 receptor expressed in po dosed MDR1a deficient CF1 mouse plasma assessed by brain occupancy/brain to plasma ratio after 2 hrs; assay type: functional; in short: as §4
[37] = target: Histamine H2 receptor (Homo sapiens, UniProt P25021); experiment: Inhibition of human histamine H2 receptor
Chain of Histamine H2 receptor (P25021 whole entry): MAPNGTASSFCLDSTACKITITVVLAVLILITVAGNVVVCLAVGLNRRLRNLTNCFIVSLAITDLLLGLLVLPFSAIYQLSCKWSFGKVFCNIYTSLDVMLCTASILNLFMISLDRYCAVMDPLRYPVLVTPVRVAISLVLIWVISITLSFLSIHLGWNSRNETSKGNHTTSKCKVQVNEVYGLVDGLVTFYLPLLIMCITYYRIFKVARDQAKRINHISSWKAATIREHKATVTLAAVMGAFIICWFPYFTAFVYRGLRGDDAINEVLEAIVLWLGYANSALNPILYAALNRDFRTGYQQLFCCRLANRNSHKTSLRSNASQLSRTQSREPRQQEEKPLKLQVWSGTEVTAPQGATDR

SMILES: COc1cccc2nc(C)n(-c3ccc(OC4CCN(C5CCC5)CC4)cc3)c(=O)c12
IC50 [1]: > 10000 nM
IC50 [2]: 1.2 nM

SMILES: CCN1CCC(Oc2ccc(-n3c(C)nc4ccccc4c3=O)cc2)CC1
IC50 [2]: 49 nM

SMILES: Cc1nc2ccccc2c(=O)n1-c1ccc(OC2CCN(C)CC2)cc1
IC50 [2]: 740 nM

SMILES: Cc1nc2ccccc2c(=O)n1-c1ccc(OC2CCN(C3CCCC3)C2)cc1 (stereo not drawn)
IC50 [2]: 37 nM

SMILES: Cc1nc2ccccc2c(=O)n1-c1ccc(OC2CCN(C3CCC3)C2)cc1 (stereo not drawn)
IC50 [2]: 103 nM

SMILES: Cc1nc2ccccc2c(=O)n1-c1ccc(O[C@H]2CC[C@H](N3CCCC3)CC2)cc1
IC50 [2]: 813 nM

SMILES: Cc1nc2ncccc2c(=O)n1-c1ccc(OC2CCN(C3CCC3)CC2)cc1
IC50 [1]: > 10000 nM
IC50 [2]: 1.6 nM

SMILES: Cc1nc2ccccc2c(=O)n1-c1ccc(OC2CCCN(C3CCC3)CC2)cc1 (stereo not drawn)
IC50 [1]: 7300 nM
IC50 [2]: 10 nM

SMILES: CCCN1CCC(Oc2ccc(-n3c(C)nc4ccccc4c3=O)cc2)CC1
IC50 [2]: 60 nM

SMILES: Cc1nc2ccccc2c(=O)n1-c1ccc(OC2CCC(N3CCCC3)C2)cc1 (stereo in doubt; 3b)
IC50 [1]: 10000 nM
IC50 [2]: 8.6 nM

Second part, led by results:

IC50 [2]: 1.8 nM
SMILES: Cc1nc2cnccc2c(=O)n1-c1ccc(OC2CCN(C3CCC3)CC2)cc1
IC50 [1]: > 10000 nM

IC50 [2]: 0.84 nM
SMILES: Cc1nc2c(F)cccc2c(=O)n1-c1ccc(OC2CCN(C3CCC3)CC2)cc1

IC50 [2]: 1.3 nM
SMILES: Cc1nc2cc(F)ccc2c(=O)n1-c1ccc(OC2CCN(C3CCC3)CC2)cc1

IC50 [2]: 3 nM
SMILES: Cc1nc2cc(Cl)ccc2c(=O)n1-c1ccc(OC2CCN(C3CCC3)CC2)cc1
IC50 [1]: 3900 nM

IC50 [2]: 2 nM
SMILES: Cc1nc2ccncc2c(=O)n1-c1ccc(OC2CCN(C3CCC3)CC2)cc1
IC50 [1]: > 10000 nM

IC50 [2]: 0.34 nM
SMILES: Cc1nc2cccc(Cl)c2c(=O)n1-c1ccc(OC2CCN(C3CCC3)CC2)cc1
IC50 [1]: > 10000 nM

IC50 [2]: 1.2 nM
SMILES: Cc1nc2ccc(F)cc2c(=O)n1-c1ccc(OC2CCN(C3CCC3)CC2)cc1
IC50 [1]: > 10000 nM

Kp at 2 h [3]: 1.9
IC50 [2]: 0.55 nM
Drug uptake [4]: 0.26 nmol/g
IC50 [5]: > 10000 nM
concentration at 2 h [7]: 950 nM
Drug uptake [8]: 7.6 nmol/g
Cmax [9]: 20 nM
Cmax [10]: 380 nM
AUC [11]: 1.7 µM·h
IC50 [12]: > 10000 nM
bioavailability [13]: 53%
Ki [14]: 8.4 nM
AUC(0-inf) [15]: 0.05 µM·h
AUC(0-inf) [17]: 6.2 µM·h
concentration at 2 h [18]: 32 nM
Cmax [19]: 1300 nM
Ratio [20]: 1.8
clearance [21]: 11 mL/min/kg
Kp at 2 h [22]: 3.2
F [23]: 37%
Ratio [24]: 1
clearance [25]: 44 mL/min/kg
concentration at 2 h [26]: 28 nM
Ratio [27]: 0.13
concentration at 2 h [29]: 2400 nM
Kp at 2 h [30]: 9.4
Ki [31]: 6 nM
Ki [33]: 6.8 nM
Drug uptake [34]: 0.062 nmol/g
bioavailability [35]: 4.8%
IC50 [37]: > 10000 nM
SMILES: Cc1nc2cccc(F)c2c(=O)n1-c1ccc(OC2CCN(C3CCC3)CC2)cc1
IC50 [1]: > 10000 nM
Activity [6]: Dose-dependent effect
Occ90 [16]: 0.28 nmol/g
Occ90 [28]: 144 nM
Activity [32]: >90%
Occ90 [36]: 30 nM
